Laboratory results taken from ChEMBL document CHEMBL1124690, “Synthesis and antitumor activity of fused tetracyclic quinoline derivatives. 1” (J Med Chem, 1989).
≈ marks a conversion by molar mass, not a printed value. Calls of active or inactive are those of the source. The calls are words filed in the database; no cut-off is given here.

Legend:
[1] = Percent fluorescence of the ethidium bromide-DNA complex
How it was run: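 Ethidium displacement: ethidium bromide 3 µM and calf thymus DNA 20 µM in Hepes 2 mM, EDTA 10 µM, NaCl 9.4 mM, pH 7.0; drug 10 µM. Excitation 564 nm filter, emission 595 nm. Fluorescence with drug as % of drug-free control; mean ± SE of three experiments.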

[2] = Inhibition of KB cell growth in vitro; format: functional, cell-based; conditions: Homo sapiens
How it was run: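 KB clonal cells in Eagle's MEM with 10% calf serum, 37 °C, 5% CO2; seeded 2100 cells/cm², medium changed at 24 h, then graded drug 0.3–100 µg/mL for 48 h, duplicate dishes per concentration. Cells trypsinized and counted by Coulter counter; IC50 from log concentration vs growth rate (% of control).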

P388 [3] = experiment: Median survival time per control mice with leukemia P388 at 400 mg/kg dose injected a dose of 400 mg/kg; format: functional, organism-based; conditions: Mus musculus
How it was run: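 CD2F1 mice (six per group) given 10⁶ P388 cells ip; drug in 0.9% NaCl with a drop of Tween 80, ip on days 1 and 5. Activity as % T/C of median survival time, treated vs control.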

[4] = tested on: DNA topoisomerase II (Bos taurus); experiment: Activity of the topoisomerase II dependent DNA cleavage; Inactive
P388 [5] = experiment: Median survival time per control mice with leukemia P388 at 100 mg/kg dose injected intraperitoneally; format: functional, Mus musculus; conditions: route intraperitoneal
How it was run: (§1)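 CD2F1 mice (six per group) implanted ip with 10⁶ P388 leukemia cells. Drug dissolved in 0.9% NaCl with a drop of Tween 80, given ip once daily on days 1 and 5. % T/C = median survival time treated/control × 100.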

P388 [6] = experiment: Median survival time per control mice with leukemia P388 at 12.5 mg/kg dose injected intraperitoneally; format: functional, Mus musculus; conditions: route intraperitoneal; how it was run: as §1
P388 [7] = experiment: Median survival time per control mice with leukemia P388 at 200 mg/kg dose injected intraperitoneally; format: functional, Mus musculus; conditions: route intraperitoneal; how it was run: as §1
P388 [8] = experiment: Median survival time per control mice with leukemia P388 at 25 mg/kg dose injected intraperitoneally; format: functional, Mus musculus; conditions: route intraperitoneal; how it was run: as §1
P388 [9] = experiment: Median survival time per control mice with leukemia P388 at 400 mg/kg dose injected intraperitoneally; format: functional, Mus musculus; conditions: route intraperitoneal; how it was run: as §1
P388 [10] = experiment: Median survival time per control mice with leukemia P388 at 50 mg/kg dose injected intraperitoneally; format: functional, Mus musculus; conditions: route intraperitoneal; how it was run: as §1
[11] = tested on: DNA topoisomerase II (Bos taurus); experiment: Activity of the topoisomerase II dependent DNA cleavage; Active
[12] = tested on: DNA topoisomerase 1 (Bos taurus); experiment: Unwinding of DNA observed in a reaction mixture containing PBR322 DNA dimer, calf thymus DNA topoisomerase I, and the drug; ++ = unwinding was observed at 25 ug/mL
P388 [13] = experiment: Median survival time per control mice with leukemia P388 at 10 mg/kg dose injected intraperitoneally; format: functional, Mus musculus; conditions: route intraperitoneal; how it was run: as §1
P388 [14] = experiment: Median survival time per control mice with leukemia P388 at 20 mg/kg dose injected intraperitoneally; format: functional, Mus musculus; conditions: route intraperitoneal; how it was run: as §1
P388 [15] = experiment: Median survival time per control mice with leukemia P388 at 40 mg/kg dose injected intraperitoneally; format: functional, Mus musculus; conditions: route intraperitoneal; how it was run: as §1
[16] = tested on: DNA topoisomerase 1 (Bos taurus); experiment: Unwinding of DNA observed in a reaction mixture containing PBR322 DNA dimer, calf thymus DNA topoisomerase I, and the drug; + = unwinding was observed at 100 ug/mL
[17] = tested on: DNA topoisomerase II (Bos taurus); experiment: Activity of the topoisomerase II dependent DNA cleavage; (-) = Inactive
B16 [18] = experiment: Median survival time per control animal with B16 cells at 12.5 mg/kg dose injected intraperitoneally on day 1,5,8; format: functional, Mus musculus; conditions: route intraperitoneal
How it was run: (§2)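 Female-unspecified B6D2F1 mice inoculated ip with 0.5 mL of 10% homogenate (Hank's saline) of subcutaneous B16 melanoma. Drug given ip on days 1, 5 and 8. % T/C = median survival time of treated over control group.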

B16 [19] = experiment: Median survival time per control animal with B16 cells at 25 mg/kg dose injected intraperitoneally on day 1,5,8; format: functional, Mus musculus; conditions: route intraperitoneal; how it was run: as §2
B16 [20] = experiment: Median survival time per control animal with B16 cells at 6.3 mg/kg dose injected intraperitoneally on day 1,5,8; format: functional, Mus musculus; conditions: route intraperitoneal; how it was run: as §2
[21] = Median survival time per control animal with colon 38 carcinoma cells at 25 mg/kg dose injected intraperitoneally on day 1,8,15,22; format: functional, Mus musculus; conditions: route intraperitoneal
How it was run: (§3)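 Colon 38 inoculated sc as a 1 × 1 × 1 mm³ fragment into B6D2F1 mice; drug dosed ip on days 1, 8, 15 and 22. Result expressed as % T/C of median survival time, treated versus control.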

[22] = Median survival time per control animal with colon 38 carcinoma cells at 35 mg/kg dose injected intraperitoneally on day 1,8,15,22; format: functional, Mus musculus; conditions: route intraperitoneal; how it was run: as §3
[23] = Median survival time per control animal with colon 38 carcinoma cells at 6.3 mg/kg dose injected intraperitoneally on day 1,8,15,22; format: functional, Mus musculus; conditions: route intraperitoneal; how it was run: as §3
M5076 [24] = experiment: Median survival time per control animal with M5076 cells at 12.5 mg/kg dose injected intraperitoneally on day 1,5,9; format: functional, Mus musculus; conditions: route intraperitoneal
How it was run: (§4)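 B6D2F1 mice inoculated ip with 10⁶ M5076 fibrosarcoma cells; drug given ip on days 1, 5 and 9. Activity read as % T/C, ratio of median survival time of treated to control group.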

M5076 [25] = experiment: Median survival time per control animal with M5076 cells at 25 mg/kg dose injected intraperitoneally on day 1,5,9; format: functional, Mus musculus; conditions: route intraperitoneal; how it was run: as §4
M5076 [26] = experiment: Median survival time per control animal with M5076 cells at 3.1 mg/kg dose injected intraperitoneally on day 1,5,9; format: functional, Mus musculus; conditions: route intraperitoneal; how it was run: as §4
M5076 [27] = experiment: Median survival time per control animal with M5076 cells at 50 mg/kg dose injected intraperitoneally on day 1,5,9; format: functional, Mus musculus; conditions: route intraperitoneal; how it was run: as §4
M5076 [28] = experiment: Median survival time per control animal with M5076 cells at 6.3 mg/kg dose injected intraperitoneally on day 1,5,9; format: functional, Mus musculus; conditions: route intraperitoneal; how it was run: as §4
[29] = Median survival time per control animal with colon 38 carcinoma cells at 12.5 mg/kg dose injected intraperitoneally on day 1,8,15,22; format: functional, Mus musculus; conditions: route intraperitoneal; how it was run: as §3

Row | SMILES | Fluoroscence [1] | IC50 [2] | T/C (P388 [3]) | T/C (P388 [6]) | T/C (P388 [8]) | T/C (P388 [10]) | also measured
1 | COc1cc(NS(C)(=O)=O)ccc1Nc1c2c(nc3ccccc13)CCCC2 | 93.3% | 41 µg/mL (≈ 103 µM) | inactive | – | – | – | Activity [4]: inactive
2 | CN(C)CCCNc1c2c(nc3ccccc13)CCN(C)C2 | – | 14 µg/mL (≈ 46.9 µM) | inactive | – | – | – | –
3 | COc1cc(NS(C)(=O)=O)ccc1Nc1c2ccccc2nc2c1sc1ccccc12 | 79.3% | < 0.3 µg/mL | – | 138% | 170% | 170% | T/C (P388 [5]): 166%; T/C (P388 [7]): 238%; T/C (P388 [9]): 252%; Activity [11]: Active; Unwinding [12]: unwinding was observed at 25 ug/mL
4 | COc1cc(NS(C)(=O)=O)ccc1Nc1c2ccccc2nc2ccccc12 [AMSACRINE] | 63.7% | < 0.3 µg/mL | – | – | – | – | T/C (P388 [13]): 174%; T/C (P388 [14]): 198%; T/C (P388 [15]): 223%
5 | COc1cc(NS(C)(=O)=O)ccc1Nc1c2ccccc2nc2c3ccccc3n(C)c12 | 93.6% | 3.6 µg/mL (≈ 8.06 µM) | inactive | – | – | – | –
6 | CN(C)CCCNc1c2c(nc3ccccc13)CCCC2 | 82% | 1.3 µg/mL (≈ 4.59 µM) | inactive | – | – | – | –
7 | COc1cc(NS(C)(=O)=O)ccc1Nc1c2ccccc2nc2c1oc1ccccc12 | 81.4% | < 0.3 µg/mL | – | 117% | 125% | 159% | T/C (P388 [5]): 138%; T/C (P388 [7]): 168%; T/C (P388 [9]): 248%; Activity [11]: Active; Unwinding [16]: unwinding was observed at 100 ug/mL
8 | CN(C)CCCNc1c2c(nc3ccccc13)-c1ccccc1C2 | 5.45% | < 0.3 µg/mL | – | 110% | 88% | 101% | Activity [17]: inactive
9 | COc1cc(NS(C)(=O)=O)ccc1Nc1c2c(nc3ccccc13)-c1ccccc1C2 | 67.6% | < 0.3 µg/mL | – | 166% | 217% | 240% | T/C (B16 [18]): 223%; T/C (B16 [19]): 211%; T/C (B16 [20]): 184%; T/C [21]: 138%; T/C [22]: 150%; T/C [23]: 111%; T/C (M5076 [24]): 184%; T/C (M5076 [25]): 111%; T/C (M5076 [26]): 193%; T/C (M5076 [27]): 92%; T/C (M5076 [28]): 158%; T/C (P388 [5]): 80%; T/C (P388 [7]): 60%; T/C (P388 [9]): 0%; T/C [29]: 133%; Activity [11]: Active
10 | COc1cc(NS(C)(=O)=O)ccc1Nc1c2c(nc3ccccc13)CCN(C)C2 | 104% | > 100 µg/mL | inactive | – | – | – | –
11 | COc1cc(NS(C)(=O)=O)ccc1Nc1c2c(nc3ccccc13)CCSC2 | 106% | 46 µg/mL (≈ 111 µM) | inactive | – | – | – | –
12 | COc1cc(NS(C)(=O)=O)ccc1Nc1c2c(nc3ccccc13)-c1ccccc1C2C (centres undefined) | 95.3% | 15 µg/mL (≈ 33.7 µM) | inactive | – | – | – | Activity [4]: inactive
